In ChEMBL document CHEMBL4017524, “A Novel Arylurea Fatty Acid That Targets the Mitochondrion and Depletes Cardiolipin To Promote Killing of Breast Cancer Cells” (J Med Chem, 2017):
Activity calls are given as the source filed them. The calls are words filed in the database; no cut-off is given here.

Experiments:
MDA-MB-231 [1] = assay: Cytotoxicity against human MDA-MB-231 cells assessed as decrease in cell viability at 40 uM after 48 hrs by crystal violet staining based assay; type: functional
MDA-MB-231 [2] = assay: Cytotoxicity against human MDA-MB-231 cells assessed as decrease in ATP production at 10 uM after 24 to 48 hrs by CellTiter-Glo luminescent assay; type: functional, cell-based
MDA-MB-231 [3] = assay: Induction of apoptosis in human MDA-MB-231 cells assessed as mitochondrial membrane disruption by measuring red to green fluorescence ratio at 10 uM after 24 hrs by JC-1 staining based microscopic method relative to control; type: functional
Summary of the method: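 Cells exposed for 24 h at 10 µM, then stained with the cationic dye JC-1. Red (aggregate, intact inner membrane) to green (monomer) fluorescence ratio expressed relative to DMSO control. Mean±SEM of three experiments.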

MDA-MB-231 [4] = assay: Induction of apoptosis in human MDA-MB-231 cells assessed as increase in caspases 3/7 activity at 10 uM after 48 hrs by Caspase-Glo assay; type: functional, cell-based
MDA-MB-231 [5] = assay: Cytotoxicity against human MDA-MB-231 cells assessed as decrease in cell adherence at 40 uM after 48 hrs by crystal violet staining based assay; type: functional
MDA-MB-231 [6] = assay: Induction of apoptosis in human MDA-MB-231 cells assessed as mitochondrial membrane disruption at 10 uM after 6 hrs by JC-1/Hoechst 33342 staining based fluorescence microscopic assay; type: functional, cell-based
Summary of the method: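 Treatment with 10 µM or DMSO for 6 h. Cells were washed twice with serum-free medium, then incubated with JC-1 in serum-free medium at 37°C for 20 min. Hoechst 33342 nuclear counterstain, then fluorescence microscopy of green monomers versus red aggregates.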

## Cc1cc(NC(=O)NCCCCCCCCCCCCCCCC(=O)O)ccc1Cl
MDA-MB-231 [1]
  Activity: inactive
MDA-MB-231 [2]
  Activity: inactive
MDA-MB-231 [3]
  Activity: inactive
MDA-MB-231 [4]
  Activity: inactive
MDA-MB-231 [5]
  Activity: inactive

## CNC(=O)c1cc(Oc2ccc(NC(=O)Nc3ccc(Cl)c(C(F)(F)F)c3)cc2)ccn1
MDA-MB-231 [6]
  Activity: Active

## O=C(O)CCCCCCCCCCCCCCCNC(=O)Nc1ccc(F)cc1
MDA-MB-231 [2]
  Activity: inactive
MDA-MB-231 [3]
  Activity: inactive

## COc1ccc(NC(=O)NCCCCCCCCCCCCCCCC(=O)O)cc1
MDA-MB-231 [2]
  Activity: inactive
MDA-MB-231 [3]
  Activity: inactive

## O=C(O)CCCCCCCCCCCCCCCNC(=O)Nc1ccc(I)cc1
MDA-MB-231 [2]
  Activity: inactive
MDA-MB-231 [3]
  Activity: inactive

## CC(C)(C)c1ccc(NC(=O)NCCCCCCCCCCCCCCCC(=O)O)cc1
MDA-MB-231 [2]
  Activity: inactive
MDA-MB-231 [3]
  Activity: inactive
